Published values of several laboratories.
Compare with care: the assays were run in different laboratories.
HDAC6: Protein deacetylase HDAC6 (HDAC6, Homo sapiens, UniProt Q9UBN7)
CDK7 with cyclin H: Cyclin-dependent kinase 7, with cyclin H (CDK7, Homo sapiens, UniProt P50613)
ACSL4: Long-chain-fatty-acid--CoA ligase 4 (ACSL4, Homo sapiens, UniProt O60488)

| Compound | target | test | IC50 [µM] |
| --- | --- | --- | --- |
| N=C(N)NCCCC(=O)O | Alkaline phosphatase, tissue-nonspecific isozyme (Rattus norvegicus, UniProt P08289) | enzyme activity in cells, inhibitor, absorbance | 15200 |
| CCc1oc2cc(F)c(F)cc2c1C(=O)c1cc(Br)c(O)c(Br)c1 | Solute carrier organic anion transporter family member 2B1 (SLCO2B1, Homo sapiens, UniProt O94956) | transporter uptake, inhibitor, radiometric | 0.135 |
| O=C(NO)c1ccc(Cn2cnc3c(Nc4cccc([N+](=O)[O-])c4)ncnc32)cc1 | HDAC6 | enzyme activity, inhibitor, fluorescence | < 0.002 |
| CNS(=O)(=O)c1ccc(Nc2ncc(C(F)(F)F)c(N3CCC(C)(O)CC3)n2)c(C)c1 | CDK7 with cyclin H | enzyme activity, inhibitor, radiometric | 1.97 |
| O=C(CNc1cccc2c1C(=O)N(C1CCC(=O)NC1=O)C2=O)NCCCCCCN1CCc2c(c3ccccc3n2Cc2ccc(C(=O)NO)cc2)C1 (stereo not shown) | HDAC6 | enzyme activity, inhibitor, fluorescence | 0.04 |
| O=C(NO)c1ccc(Cn2cnc3c(Nc4ccc(F)c(Cl)c4)ncnc32)cc1 | HDAC6 | enzyme activity, inhibitor, fluorescence | 0.00617 |
| COC(=O)/C=C/c1ccc(OCCN(C)C(=O)c2ccc(C3(C(F)(F)F)N=N3)cc2)cc1 | ACSL4 | enzyme activity, inhibitor | 24.4 |
| COCCN1CCN(Cc2ccc(-c3n[nH]c4c3C(=O)c3c(NC(=O)NN5CCOCC5)cccc3-4)cc2)CC1 | Protein kinase 6 (Plasmodium falciparum, UniProt Q8IDW1) | enzyme activity, inhibitor, radiometric | 0.832 |
| CNS(=O)(=O)c1ccc(Nc2ncc3cc(Cl)c(=O)n(C4CCCC4)c3n2)c(C)c1 | CDK7 with cyclin H | enzyme activity, inhibitor, radiometric | 1.6 |
| COC(=O)/C=C/c1ccc(OCCN(C)C(=O)c2ccccc2)cc1 | ACSL4 | enzyme activity, inhibitor | 0.38 |
| O=C(COc1ccc(C2CCC(=O)NC2=O)cc1)NCCCCCCN1CCc2c(c3ccccc3n2Cc2ccc(C(=O)NO)cc2)C1 (stereo not shown) | HDAC6 | enzyme activity, inhibitor, fluorescence | 0.025 |
| COc1ccc(N(Cc2csc(-c3ccc(Br)cc3)n2)C(=O)CCCCCC(=O)NO)cc1 | HDAC6 | enzyme activity, inhibitor | 0.0032 |
| CN(C)C(=O)c1cc2cnc(Nc3ccc(-c4ccc5c(=O)cc(N6CCOCC6)oc5c4)cc3)nc2n1C1CCCC1 | CDK7 with cyclin H | enzyme activity, inhibitor | > 10 |
| COC(=O)/C=C/c1ccc(OCCN(C)c2ccccc2)cc1 | ACSL4 | enzyme activity, inhibitor | 1.5 |
| CN(CCCCCCNC(=O)CNc1cccc2c1C(=O)N(C1CCC(=O)NC1=O)C2=O)Cc1cn(Cc2ccc(C(=O)NO)cc2)c2ccccc12 (stereo not shown) | HDAC6 | enzyme activity, inhibitor, fluorescence | 0.026 |
| CN(CCCOc1ccc(CC2SC(=O)NC2=O)cc1)c1ccccc1 (stereo not shown) | ACSL4 | enzyme activity, inhibitor | 0.6 |
| CNS(=O)(=O)c1ccc(Nc2ncc(C(F)(F)F)c([C@H]3CC[C@@](C)(O)CC3)n2)c(C)c1 | CDK7 with cyclin H | enzyme activity, inhibitor, radiometric | 7.26 |
| Cc1c(C)c2c(c(C)c1O)CCC(C)(COc1ccc(CC3SC(=O)NC3=O)cc1)O2 (stereo not shown) | ACSL4 | enzyme activity, inhibitor | 26.3 |
| COc1ccc(N(Cc2csc(-c3ccc(C)cc3)n2)C(=O)CCCCCC(=O)NO)cc1 | HDAC6 | enzyme activity, inhibitor | 0.0025 |
| CN(CCOc1ccc(CC2SC(=O)NC2=O)cc1)c1ccccn1 (stereo not shown) | ACSL4 | enzyme activity, inhibitor | 1.1 |
| O=C(NO)c1ccc(CN2CCN(c3cccc4cc(S(=O)(=O)c5cccc(F)c5)cnc34)CC2)c(F)c1 | HDAC6 | enzyme activity, inhibitor, fluorescence | 0.54 |
| COC(=O)CCc1ccc(OCCN(C)c2ccccc2)cc1 | ACSL4 | enzyme activity, inhibitor | 8.5 |
| CNS(=O)(=O)c1ccc(Nc2ncc(C(F)(F)F)c(N3CCC[C@](C)(O)C3)n2)c(C)c1 | CDK7 with cyclin H | enzyme activity, inhibitor, radiometric | 1.61 |
| CN(CCOc1ccccc1)c1ccccn1 | ACSL4 | enzyme activity, inhibitor | > 50 |
| CN1CCC(CNc2ccc3ncc(-c4cccc(OC(F)(F)F)c4)n3n2)CC1 | 5-hydroxytryptamine receptor 1B (HTR1B, Homo sapiens, UniProt P28222) | cAMP, agonist | 0.095 |
